Reference: ChEMBL document CHEMBL3612005, “Discovery of N-aryl-naphthylamines as in vitro inhibitors of the interaction between HIV integrase and the cofactor LEDGF/p75” (Eur J Med Chem, 2015)
Calls of active or inactive are those of the source. The calls are words filed in the database; no cut-off is given here.

How the values were obtained:
[1] = target: Human immunodeficiency virus type 1 integrase (Human immunodeficiency virus 1) (UniProt Q7ZJM1); assay: Binding affinity to His6-tagged recombinant HIV1 Integrase assessed as inhibition of protein interaction with 3xFLAG-tagged LEDGF/p75 at 100 uM preincubated for 30 mins followed by 3xFLAG-tagged LEDGF/p75 addition measured after 60 mins by AlphaScreen assay relative to control
Chain of Human immunodeficiency virus type 1 integrase (Human immunodeficiency virus 1) (Q7ZJM1 as listed by the source): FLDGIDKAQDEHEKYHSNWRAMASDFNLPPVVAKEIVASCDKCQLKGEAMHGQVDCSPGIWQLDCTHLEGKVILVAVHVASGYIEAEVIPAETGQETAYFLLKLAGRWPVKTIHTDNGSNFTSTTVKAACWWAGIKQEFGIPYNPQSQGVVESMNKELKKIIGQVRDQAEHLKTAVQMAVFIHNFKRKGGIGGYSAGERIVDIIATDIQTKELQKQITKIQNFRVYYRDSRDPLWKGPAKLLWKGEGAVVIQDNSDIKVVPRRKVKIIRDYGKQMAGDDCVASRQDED
Procedure, shortened: (§1)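 His6-integrase (300 nM final) preincubated with compound 30 min at 4 °C, then FLAG-LEDGF/p75 (300 nM final) added for 60 min at 4 °C; Ni-chelate donor and anti-FLAG acceptor beads (20 µg/mL each) added, 1 h at 30 °C, light-protected. Buffer: 25 mM Tris-HCl pH 7.4, 150 mM NaCl, 1 mM MgCl2, 0.01% Tween-20, 0.1% BSA. Single-point screen at 100 µM; IC50 determined where inhibition exceeded 50%.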

Homo sapiens = species on record: Homo sapiens; assay: Inhibition of FLAG-tagged GST (unknown origin) at 100 uM by emission quenching AlphaScreen assay relative to control
Procedure, shortened: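 Emission-quench counter-screen: FLAG-tagged GST (500 nM final) replaces integrase and LEDGF/p75, otherwise run as the AlphaScreen interaction assay (Ni-chelate donor and anti-FLAG acceptor beads, 20 µg/mL each, 1 h at 30 °C; Tris-HCl pH 7.4 buffer). Compound tested at 100 µM; percent inhibition of signal.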

[2] = target: Human immunodeficiency virus type 1 integrase (Human immunodeficiency virus 1, UniProt Q7ZJM1); assay: Binding affinity to His6-tagged recombinant HIV1 Integrase assessed as inhibition of protein interaction with 3xFLAG-tagged LEDGF/p75 preincubated for 30 mins followed by 3xFLAG-tagged LEDGF/p75 addition measured after 60 mins by AlphaScreen assay; procedure, shortened: as §1
Chain of Human immunodeficiency virus type 1 integrase (Q7ZJM1 whole entry): as the sequence (Q7ZJM1 as listed by the source) above

[3] = test system: Human immunodeficiency virus 1; assay: Antiviral activity against HIV1 3B infected in human MT4 cells assessed as protection against virus-induced cytopathic effect by MTT assay; assay type: functional, organism-based; conditions: Human immunodeficiency virus 1, 3B
Procedure, shortened: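 MT-4 cells infected with 100–300 CCID50 of HIV-1 IIIB (virus titred in MT-4 cells) with five-fold serial dilutions of compound; protection from viral cytopathic effect read by MTT reduction to formazan, measured spectrophotometrically; EC50 = concentration giving 50% protection.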

[4] = Cytotoxicity against human MT4 cells assessed as reduction in cell viability by MTT assay; assay type: cell-based
Procedure, shortened: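 Uninfected MT-4 cells exposed to five-fold serial dilutions of compound; viability measured by MTT reduction to formazan, read spectrophotometrically; CC50 = concentration killing 50% of cells.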

Compound	inhibition [1]	inhibition (Homo sapiens)	IC50 [2]	EC50 [3]	CC50 [4]
COC(=O)c1ccc(Nc2ccc(O)c3ccccc23)cc1	49%				
Oc1ccc(Nc2ccc(O)c3ccccc23)cc1	95%	84%			
COC(=O)c1ccccc1Nc1c(O)ccc2ccccc12	28%				
Oc1c(Nc2ccccc2)ccc2ccccc12	61%				
COc1ccc(Nc2ccc(OC)c3ccccc23)cc1C(=O)O	41%				
COc1c(Nc2ccccc2)ccc2ccccc12	inactive				
COc1ccc2ccccc2c1Nc1c(OC)ccc2ccccc12	100%	74%	13.8 µM	> 3.41 µM	3.41 µM
O=C(O)c1ccc(Cn2ccc(=O)c3ccccc32)cc1	inactive				
COc1ccc(Nc2ccccc2)c2ccccc12	inactive				
COc1c(Nc2ccc(C(=O)O)cc2)ccc2ccccc12	inactive				
CCOC(=O)c1cn(Cc2ccc(C(=O)OC)cc2)c2ccccc2c1=O	60%		> 100 µM	> 5.63 µM	5.63 µM
Fc1ccc(Nc2ccc(F)c3ccccc23)cc1	63%		> 100 µM	> 38.4 µM	38.4 µM
O=C(O)c1ccc(Nc2ccc(O)c3ccccc23)cc1	95%	16%	2.5 µM	> 1.07 µM	1.07 µM
COc1c(Nc2ccc(I)cc2)ccc2ccccc12	inactive				
COC(=O)c1ccc(Cn2cc(C(C)=O)c(=O)c3ccccc32)cc1	46%				
CSc1ccc(Nc2ccc(F)c3ccccc23)cc1	inactive				
COC(=O)c1ccc(Nc2ccc3ccccc3c2OC)cc1	inactive				
O=C(O)c1ccc(Nc2cccc3ccccc23)cc1	39%				
O=C(O)c1ccc(Nc2ccc3ccccc3c2O)cc1	66%		70.1 µM	> 23.7 µM	23.7 µM

Compound	inhibition [1]	inhibition (Homo sapiens)	IC50 [2]	EC50 [3]	CC50 [4]
COC(=O)c1ccc(Nc2ccc3ccccc3c2O)cc1	58%				
O=C(O)c1ccc(Cn2cc(C(=O)O)c(=O)c3ccccc32)cc1	16%				
COc1ccc(I)cc1Nc1ccc(OC)c2ccccc12	61%		28.9 µM	> 12.5 µM	12.5 µM
COC(=O)c1ccccc1Nc1c(OC)ccc2ccccc12	inactive				
COC(=O)c1ccc(Nc2cccc3ccccc23)cc1	62%			> 27.5 µM	27.5 µM
COc1ccc(S(=O)(=O)c2ccc(OC)c3ccccc23)cc1	inactive				
COC(=O)c1ccc(Nc2ccc(OC)c3ccccc23)cc1	59%	inactive	34.8 µM		
CC(=O)c1cn(Cc2ccc(C(=O)O)cc2)c2ccccc2c1=O	inactive				
COc1ccc(Nc2ccc(OC)c3ccccc23)cc1	57%				
COC(=O)c1cc(Nc2ccc(OC)c3ccccc23)ccc1OC	inactive	92%			
COc1ccccc1Nc1ccc(OC)c2ccccc12	inactive				
O=S(=O)(c1ccc(O)cc1)c1ccc(O)c2ccccc12	30%				
COc1ccc(Sc2ccc(OC)c3ccccc23)cc1	inactive				
COC(=O)c1ccc(Cn2ccc(=O)c3ccccc32)cc1	25%				
O=C(O)c1ccccc1Nc1c(O)ccc2ccccc12	56%				
Cc1ccc(-c2c(C(OC(C)(C)C)C(=O)O)ccc3sc(C)cc23)cc1 (stereo not given)			0.046 µM	0.069 µM	96 µM
O=C(O)c1cc(Nc2ccc(O)c3ccccc23)ccc1O	88%	52%	19.1 µM	> 126 µM	126 µM
COc1ccc(Nc2ccc(C(=O)O)cc2)c2ccccc12	33%				
Oc1ccc(Sc2ccc(O)c3ccccc23)cc1	38%				
